In ChEMBL document CHEMBL1130327, “Synthesis and antimalarial effects of phenothiazine inhibitors of a Plasmodium falciparum cysteine protease” (J Med Chem, 1997) one finds IC50 and Activity data, which are given here for 27 compounds.

For one test, the target named is T1, Falcipain 2 (Plasmodium falciparum, UniProt Q9N6S8).
T1 sequence (Q9N6S8 whole entry): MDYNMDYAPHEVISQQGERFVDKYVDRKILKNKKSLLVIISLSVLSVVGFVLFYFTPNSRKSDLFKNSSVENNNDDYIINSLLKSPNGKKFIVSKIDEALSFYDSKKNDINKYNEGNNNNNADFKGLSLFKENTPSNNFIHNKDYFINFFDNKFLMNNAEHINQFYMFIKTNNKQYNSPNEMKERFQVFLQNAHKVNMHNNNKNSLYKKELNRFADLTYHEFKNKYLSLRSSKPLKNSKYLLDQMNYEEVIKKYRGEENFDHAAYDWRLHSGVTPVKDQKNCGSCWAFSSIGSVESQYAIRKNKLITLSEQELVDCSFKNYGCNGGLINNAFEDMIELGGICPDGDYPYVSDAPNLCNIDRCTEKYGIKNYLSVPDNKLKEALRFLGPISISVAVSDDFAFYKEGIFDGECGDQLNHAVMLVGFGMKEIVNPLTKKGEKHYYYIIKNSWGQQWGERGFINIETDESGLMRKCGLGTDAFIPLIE
The test can be described thus: Inhibition of falcipain activity. In kind it is functional. Summed up:
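Soluble parasite extract containing falcipain (30 nM) preincubated 30 min at room temperature with compound (100× DMSO stocks) and 10 mM DTT in 0.1 M sodium acetate, pH 5.5. Z-Phe-Arg-AMC then added to 50 μM final. Fluorescence (ex 380, em 460 nm) followed continuously for 30 min. Rates compared with DMSO controls. Multiple concentrations tested in duplicate or triplicate; IC50 extrapolated from % control activity curves.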

In test [1] the test system is Plasmodium falciparum. The test can be described thus: Inhibition of parasitaemia in ring-form development assay. Format: functional, organism-based. Summed up:
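Ring-stage Itg2 cultures (2 mL) incubated with compound from 100× DMSO stocks. Medium changed at 24 h with inhibitor maintained. At 48 h, new ring forms per 1000 erythrocytes counted on Giemsa-stained smears and compared with 1% DMSO controls.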

Test [2] has as its system Plasmodium falciparum. The experiment in a line: Inhibition of parasitaemia in [3H]hypoxanthine incorporation assay. In kind it is functional, organism-based. Summed up:
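Ring-stage P. falciparum Itg2 cultures (300 μL) given compound from 100× DMSO stocks for 24 h. [3H]hypoxanthine then added (0.0144 μg, 1.2 μCi per well) for a further 18 h. Cells harvested onto glass-fiber filters and counted by scintillation. Uptake compared with 1% DMSO controls; IC50 extrapolated from % control curves.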

Test [3] deals with Hemozoin. The test can be described thus: Inhibition of hemoglobin degradation as percentage of organisms with dark swollen food vacuoles; 10-50%. Details: scale not given: the % may be the effect or the level left. The note with it: Plasmodium falciparum. In kind it is functional.
A further test has as its system MDCK. The experiment in a line: Compound was tested for inhibition of MDCK cell metabolism using MTT assay method. In kind it is functional, cell-based. As to conditions: Canis lupus familiaris. In outline: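 MDCK cells cultured overnight in phenol red-free RPMI with 1–100 μM compound (100× DMSO stocks); medium then replaced with MTT (1 mg/mL) for 2 h. Supernatant removed, ethanol added, absorbance read at 560 nm. Compared with cells given 1% DMSO overnight.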
(In general: Formazan colour is commonly taken as a measure of viable cells.)

Test [4] deals with Hemozoin. The test can be described thus: Inhibition of hemoglobin degradation as percentage of organisms with dark swollen food vacuoles. In kind it is functional. As to conditions: Plasmodium falciparum. The arrangement: scale not given: the % may be the effect or the level left.
Test [5] has as its system Hemozoin. The experiment in a line: Inhibition of hemoglobin degradation as percentage of organisms with dark swollen food vacuoles; 50-90%. Format: functional. The arrangement: scale not given: the % may be the effect or the level left. As to conditions: Plasmodium falciparum.
For test [6], the system named is Hemozoin. The experiment in a line: Inhibition of hemoglobin degradation as percentage of organisms with dark swollen food vacuoles; 0-10%. Format: functional. The arrangement: scale not given: the % may be the effect or the level left. The note with it: Plasmodium falciparum.

The IC50 is the midpoint of a concentration-inhibition curve.

`COc1ccc(C2CC3=Nc4ccc(F)cc4S(=O)(=O)C3=C(O)C2)cc1OC` (stereo not drawn): the IC50 at Falcipain 2 worked out at 5 µM; with Plasmodium falciparum [1], 1 µM; in the test with Plasmodium falciparum [2], 3 µM. Moreover, in the test with Hemozoin [3], the Activity was 50%.
As to `CC1(C)CC2=Nc3ccc(F)cc3S(=O)(=O)C2=C(O)C1`, the IC50 was 5 µM against Falcipain 2, more than 100 µM with MDCK, 30 µM with Plasmodium falciparum [1] and 100 µM in the test on Plasmodium falciparum [2]. The compound further came in with an Activity in the test with Hemozoin [4] of more than 90%.
With `O=S1(=O)C2=C(O)CC(c3ccc(Cl)cc3)CC2=Nc2ccc(Cl)cc21` (stereo not drawn), the IC50 against Falcipain 2 is 4 µM; in the test with Plasmodium falciparum [1] it was 4 µM; in the test with Plasmodium falciparum [2], 8 µM. This compound came in with an Activity in the test with Hemozoin [3] of 50%.
As to `OC1=C2Sc3cc(Cl)ccc3N=C2CC(c2ccccc2)C1` (stereo not drawn), the IC50 on Falcipain 2 was 10 µM.
The same measure, in the same setting: to `OC1=C2Sc3cc(F)ccc3N=C2CC(c2ccccc2)C1` (stereo not drawn) belongs 20 µM; to `COc1ccc(C2CC3=Nc4ccc(Cl)cc4S(=O)(=O)C3=C(O)C2)cc1OC` (stereo not drawn), 50 µM; to `COc1cccc(C2CC3=Nc4ccc(F)cc4SC3=C(O)C2)c1` (stereo not drawn), 20 µM.
Turning to `OC1=C2Sc3cc(F)ccc3N=C2CC(c2ccc(Cl)cc2)C1` (stereo not drawn), the IC50 at Falcipain 2 was 5 µM; with MDCK, more than 100 µM; in the test with Plasmodium falciparum [1], 3 µM; in the test on Plasmodium falciparum [2], 4 µM. Besides, the Activity in the test with Hemozoin [5] came out at 90%.
`OC1=C2Sc3cc(Cl)ccc3N=C2CC(c2ccc(Cl)cc2Cl)C1` (stereo not drawn) had an IC50 at Falcipain 2 of 10 µM.
Still for that read-out and setting: to `CC1(C)CC2=Nc3ccc(Cl)cc3SC2=C(O)C1` belongs 30 µM.
With `O=S1(=O)C2=C(O)CC(c3ccccc3)CC2=Nc2ccc(Cl)cc21` (stereo not drawn), the IC50 against Falcipain 2 stood at 4 µM; with Plasmodium falciparum [1] it was 5 µM; in the test on Plasmodium falciparum [2], 5 µM. The Activity in the test with Hemozoin [5] came out at 90%.
With `COc1ccc(C2CC3=Nc4ccc(Cl)cc4S(=O)(=O)C3=C(O)C2)cc1` (stereo not drawn), the IC50 on Falcipain 2 amounted to 30 µM.
Same read-out and setting: to `CC1(C)CC2=Nc3ccc(F)cc3SC2=C(O)C1` belongs 60 µM.
Same read-out and setting: the figure for `COc1ccc(C2CC3=Nc4ccc(F)cc4SC3=C(O)C2)cc1OC` (stereo not drawn) is 20 µM.
Same read-out and setting: to `COc1ccc(C2CC3=Nc4ccc(Cl)cc4SC3=C(O)C2)cc1OC` (stereo not drawn) belongs 30 µM.
`OC1=C2Sc3cc(Cl)ccc3N=C2CC(c2ccc(Cl)cc2)C1` (stereo not drawn): the IC50 against Falcipain 2 stood at 4 µM; with MDCK it was 10 µM; in the test on Plasmodium falciparum [1], 3 µM; in the test on Plasmodium falciparum [2], 6 µM. Besides, the Activity in the test with Hemozoin [6] is less than 10%.
`OC1=C2Sc3cc(F)ccc3N=C2CC(c2ccc(Cl)cc2Cl)C1` (stereo not drawn) yielded an IC50 against Falcipain 2 of 10 µM.
Same read-out and setting: to `O=S1(=O)C2=C(O)CC(c3ccc(Cl)cc3Cl)CC2=Nc2ccc(Cl)cc21` (stereo not drawn) belongs 30 µM; to `COc1cccc(C2CC3=Nc4ccc(Cl)cc4SC3=C(O)C2)c1` (stereo not drawn), 20 µM.
On the same count and under the same terms, to `COc1cccc(C2CC3=Nc4ccc(F)cc4SC3=C(O)C2)c1OC` (stereo not drawn) belongs 20 µM; to `OC1=C2Sc3cc(Cl)ccc3N=C2CCC1`, 40 µM.
As to `O=S1(=O)C2=C(O)CC(c3ccc(Cl)cc3)CC2=Nc2ccc(F)cc21` (stereo not drawn), the values for the IC50 against Falcipain 2, in the test on Plasmodium falciparum [1] and with Plasmodium falciparum [2] were 5 µM, 6 µM and 4 µM, respectively. This compound also registered an Activity in the test with Hemozoin [3] of 50%.
For the compound `CC1(C)CC2=Nc3ccc(Cl)cc3S(=O)(=O)C2=C(O)C1`, the IC50 was 5 µM against Falcipain 2, more than 100 µM in the test with MDCK, 20 µM in the test with Plasmodium falciparum [1] and 60 µM with Plasmodium falciparum [2]. The compound further returned an Activity in the test with Hemozoin [4] of more than 90%.
Consider `COc1cccc(C2CC3=Nc4ccc(Cl)cc4SC3=C(O)C2)c1OC` (stereo not drawn), for which the IC50 against Falcipain 2 was 10 µM.
For the compound `COc1cccc(C2CC3=Nc4ccc(F)cc4S(=O)(=O)C3=C(O)C2)c1` (stereo not drawn), the IC50 against Falcipain 2 was 5 µM; in the test on MDCK, more than 100 µM; with Plasmodium falciparum [1], 3 µM; in the test on Plasmodium falciparum [2], 3 µM. In addition, the Activity with Hemozoin [5] is 90%.
`COc1ccc(C2CC3=Nc4ccc(Cl)cc4SC3=C(O)C2)cc1` (stereo not drawn) returned an IC50 against Falcipain 2 of 10 µM.
On to `COc1cccc(C2CC3=Nc4ccc(Cl)cc4S(=O)(=O)C3=C(O)C2)c1OC` (stereo not drawn), for which the IC50 on Falcipain 2 was 4 µM; in the test on MDCK, more than 100 µM; in the test on Plasmodium falciparum [1], 2 µM; in the test with Plasmodium falciparum [2] it was 2 µM. The Activity in the test with Hemozoin [4] is more than 90%.
